Screens as filed in PubChem.
STAT3 inh: inhibitors of IL-6 induced STAT3 signaling | U3A cells, IL-6 STAT3-luciferase reporter, luminescence; host cell line lacks STAT1 | inhibition, % at 5.5 µM | 190,000 compounds, 0.89% hits;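 active means inhibition above the mean inhibition across all screened compounds plus 3 SD, cut at about 44% in these data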;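 further: 0% = DMSO only wells and 100% = 100 µM nifuroxazide control wells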
STAT1 act: activators of IFN-gamma induced STAT1 signaling; activation (% of control), % at 5.5 µM; NIH 3T3 STAT1-luciferase reporter, luminescence; 100% = IFN-gamma alone, no compound; 200,000 compounds, 2.6% hits;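 active means activation above the screen-wide mean activation plus 3 SD, cut at about 130% in these data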;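 further: raw ratio to IFN-gamma control signal so 100% means no change and 0% no light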
NF-kB expr up: raises NF-kB expression in human neuronal cells | 190,000 compounds, 1.6% hits | fold change at 12.5 µM | AID 1239 | NF-kB reporter expression; stronger effect = higher value; in the data active means fold change above about 3.3
STAT3 activator: increases IL-6 driven STAT3 reporter signal; 190,000 compounds, 0.91% hits; AID 871; activation (% of control), % at 5.6 µM; U3A cells, IL-6 STAT3-luciferase reporter, luminescence; 100% = signal with IL-6 EC80 alone;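 active means activation above the screen-wide mean of compound activation plus 3 SD, cut at about 130% in these data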;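 further: 0% = background luminescence of wells with medium and substrate only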
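Test system: Human STAT1-deficient U3A cells with stable STAT3-luciferase reporter | Also added: Interleukin-6, 33 ng/mL | Timing: Compound pre-incubation 1 h before IL-6, then 6 h stimulation at 37 °C | Technique: Luciferase reporter luminescence | Read-out: Percent of IL-6-only median luminescence | Benchmarks: IL-6-only wells as 100% reference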
APP 5'UTR act: activates APP 5'UTR luciferase reporter; SH-SY5Y APP 5'UTR luciferase reporter, luminescence; zero percent = DMSO vehicle wells; activation, % at 2 µM; 190,000 compounds, 1% hits; AID 1276;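 active means activation above a set limit, based on mean plus 3 SD of controls, cut at about 140% in these data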
STAT1 inh: inhibitors of IFN-gamma induced STAT1 signaling | NIH 3T3 STAT1-luciferase reporter, luminescence | inhibition, % at 5.5 µM | 200,000 compounds, 0.35% hits | AID 920;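 active means inhibition above a set limit, the mean inhibition across all tested compounds plus 3 SD, cut at about 34% in these data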;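 further: 0% = IFN-gamma with DMSO and 100% = IFN-gamma with 300 µM nifuroxazide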
An asterisk follows results filed as active. An excerpt weighted towards active compounds, which were near 4.9% of everything screened.

COc1ccc(Cl)cc1C(=O)NNC(=O)CN1C(=O)C2CC=CCC2C1=O (configuration not stated) was read as STAT3 inh 1, STAT1 act 99, NF-kB expr up 1.1, STAT3 activator 103, APP 5'UTR act 5 and STAT1 inh 1.
Screening CCC(=NCc1ccco1)c1c(C(F)(F)F)[nH]n(-c2nc3ccccc3s2)c1=O returned STAT3 inh 33, STAT1 act 120, NF-kB expr up 0.49, STAT3 activator 76, APP 5'UTR act 17 and STAT1 inh -22.
CC1=NC(C#N)=C(C#N)NC(C)(C)C1 was read as STAT3 inh 8, STAT1 act 99, NF-kB expr up 1.1, STAT3 activator 101, APP 5'UTR act -4 and STAT1 inh 1.
`C(=N\Nc1nc(-c2ccccc2)cs1)/c1cccnc1` gave STAT3 inh 13, STAT1 act 144*, NF-kB expr up 2.3, STAT3 activator 95, APP 5'UTR act 48 and STAT1 inh -49.
For CCNc1nc(-c2ccc(Cl)cc2)cs1 the results were STAT3 inh 17, STAT1 act 149*, NF-kB expr up 3.8*, STAT3 activator 90, APP 5'UTR act 148* and STAT1 inh -51.
`O=C(Oc1cccc(Oc2ccccc2)c1)N1CCOCC1` gave STAT3 inh 9, STAT1 act 106, NF-kB expr up 1.1, STAT3 activator 96, APP 5'UTR act 0 and STAT1 inh -7.
For Cc1nc2ccc(C(=O)OCc3ccccc3Br)cc2nc1C the results were STAT3 inh -16, STAT1 act 104, NF-kB expr up 2.9, STAT3 activator 114, APP 5'UTR act 5 and STAT1 inh -4.
`O=C(c1ccccc1)c1ccccc1C(=O)N1CCCC1` gave STAT3 inh 8, STAT1 act 91, NF-kB expr up 6.4*, STAT3 activator 96, APP 5'UTR act 4 and STAT1 inh 4.
Screening Cc1ccc(S(=O)(=O)Nc2ccccc2C(N)=O)cc1 returned STAT3 inh -37, STAT1 act 111, NF-kB expr up 1, STAT3 activator 134*, APP 5'UTR act -3 and STAT1 inh -9.
For Nc1c(-c2ccc(Cl)cc2)nnn1-c1ccccc1 the results were STAT3 inh 6, STAT1 act 132*, NF-kB expr up 3, STAT3 activator 99, APP 5'UTR act 89 and STAT1 inh -35.
`CCOC(=O)C(C)Sc1nc2c([nH]c3ccccc32)c(=O)n1C` (configuration not stated) gave STAT3 inh -21, STAT1 act 93, NF-kB expr up 1.2, STAT3 activator 120, APP 5'UTR act 1 and STAT1 inh 7.
CCOc1ccc(-c2nc(-c3cccnc3)no2)cc1 was read as STAT3 inh 37, STAT1 act 140*, NF-kB expr up 6.8*, STAT3 activator 68, APP 5'UTR act 129 and STAT1 inh -44.
`Cc1ccc(-n2nc3c(n2)/C(=N/O)CC/C3=N\O)cc1` gave STAT3 inh 10, STAT1 act 130*, NF-kB expr up 4.7*, STAT3 activator 91, APP 5'UTR act 86 and STAT1 inh -33.
Cn1c(SCC(=O)Nc2cccnc2)nnc1-c1ccccc1F was read as STAT3 inh 10, STAT1 act 92, NF-kB expr up 1, STAT3 activator 95, APP 5'UTR act 0 and STAT1 inh 10.
For Cc1ccc(/C(CSc2nccn2-c2ncc(C(F)(F)F)cc2Cl)=N\O)cc1 the results were STAT3 inh 11, STAT1 act 81, NF-kB expr up 0.84, STAT3 activator 96, APP 5'UTR act 1 and STAT1 inh 22.
Screening CC1CCCC(C)N1C(=O)CSc1nnc(-c2cccs2)o1 (configuration not stated) returned STAT3 inh 2, STAT1 act 147*, NF-kB expr up 2.7, STAT3 activator 101, APP 5'UTR act 98 and STAT1 inh -51.
For CCCCOc1ccc(-c2nnc(-c3ccncc3)o2)cc1 the results were STAT3 inh 5, STAT1 act 112, NF-kB expr up 1.4, STAT3 activator 99, APP 5'UTR act 77 and STAT1 inh -11.
`Cc1ccc(-c2csc(NC(=O)c3ccc(C)o3)n2)cc1` gave STAT3 inh 8, STAT1 act 96, NF-kB expr up 1.1, STAT3 activator 94, APP 5'UTR act 13 and STAT1 inh 4.
O=C(COc1ccccc1C(=O)Nc1ccccc1)c1ccc(Br)cc1 was read as STAT3 inh 25, STAT1 act 106, NF-kB expr up 1.2, STAT3 activator 83, APP 5'UTR act 9 and STAT1 inh -10.
`CCOC(=O)N1CCN(C(=O)CN(c2ccc(OCc3ccccc3)cc2)S(C)(=O)=O)CC1` gave STAT3 inh 11, STAT1 act 101, NF-kB expr up 1.1, STAT3 activator 94, APP 5'UTR act -16 and STAT1 inh -2.
Cc1ccc(OCCCSc2ncccn2)cc1C was read as STAT3 inh -14, STAT1 act 135*, NF-kB expr up 1.9, STAT3 activator 113, APP 5'UTR act 66 and STAT1 inh -37.
Cc1cc(N2CCOCC2)nc(NCc2ccccc2)n1 was read as STAT3 inh 26, STAT1 act 83, NF-kB expr up 0.78, STAT3 activator 83, APP 5'UTR act -5 and STAT1 inh 19.
Screening COc1cccc(C(=O)/C=C/Nc2ccc(NC(C)=O)cc2)c1 returned STAT3 inh 1, STAT1 act 136*, NF-kB expr up 1.1, STAT3 activator 99, APP 5'UTR act 60 and STAT1 inh -41.
`CCOC(=O)c1sc(=NC(=O)c2ccco2)n(C)c1C` gave STAT3 inh -48, STAT1 act 129*, NF-kB expr up 2.1, STAT3 activator 143*, APP 5'UTR act 31 and STAT1 inh -33.
Screening CN(CC(=O)N1CCc2ccccc21)S(=O)(=O)c1cccs1 returned STAT3 inh -10, STAT1 act 130*, NF-kB expr up 1.8, STAT3 activator 116, APP 5'UTR act 11 and STAT1 inh -32.
Cc1ccc(NS(=O)(=O)c2ccc(Cl)c(NC(=S)NC(=O)C3CCCCC3)c2)cc1Cl was read as STAT3 inh -4, STAT1 act 96, NF-kB expr up 1.1, STAT3 activator 106, APP 5'UTR act 1 and STAT1 inh 4.
O=C(CSC(=S)N1CCSCC1)c1ccccc1 was read as STAT3 inh 30, STAT1 act 137*, NF-kB expr up 6.2*, STAT3 activator 80, APP 5'UTR act 113 and STAT1 inh -40.
COc1ccc(-n2ncc3c(N4CCC(C(N)=O)CC4)ncnc32)cc1 was read as STAT3 inh -17, STAT1 act 132*, NF-kB expr up 3.8*, STAT3 activator 121, APP 5'UTR act 102 and STAT1 inh -35.
